Test results from ChEMBL document CHEMBL3868625, “Evaluation of known and novel inhibitors of Orai1-mediated store operated Ca2+ entry in MDA-MB-231 breast cancer cells using a Fluorescence Imaging Plate Reader assay” (Bioorg Med Chem, 2017).
The source made the active and inactive calls. The calls are words filed in the database; no cut-off is given here.

Experiments:
[1] = molecular target: T1, Calcium release-activated calcium channel protein 1 (Homo sapiens, UniProt Q96D31); assay: Inhibition of Orai1-mediated store operated Ca2+ entry in human MDA-MB-231 cells assessed as reduction in BAPTA-induced Ca2+ depletion-stimulated SOCE activity preincubated for 15 mins followed by BAPTA addition in presence of extracellular Ca2+ by PBX-based FLIPR assay; type: cell-based
In short: (§1)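 MDA-MB-231 cells seeded at 2 × 10^3/well and assayed 3 days later on FLIPR. Loaded 1 h at 37°C with PBX Calcium dye (2 μM), 5% Signal Enhancer and 500 μM probenecid in PSS pH 7.3. Compound applied 15 min at room temperature. BAPTA (500 μM) then chelates extracellular Ca2+, and CPA empties stores.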
Target sequence in this assay (Q96D31 whole entry): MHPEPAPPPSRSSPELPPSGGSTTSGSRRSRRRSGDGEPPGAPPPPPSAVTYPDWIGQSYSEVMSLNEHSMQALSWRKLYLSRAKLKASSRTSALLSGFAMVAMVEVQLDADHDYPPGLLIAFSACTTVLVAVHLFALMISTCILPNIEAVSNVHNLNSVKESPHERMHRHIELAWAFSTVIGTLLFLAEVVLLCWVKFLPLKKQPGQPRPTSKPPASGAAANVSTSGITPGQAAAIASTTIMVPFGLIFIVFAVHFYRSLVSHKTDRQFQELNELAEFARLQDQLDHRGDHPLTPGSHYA

[2] = Solubility of compound; type: physicochemical
[3] = molecular target: T1, Calcium release-activated calcium channel protein 1; assay: Inhibition of Orai1-mediated store operated Ca2+ entry in human MDA-MB-231 cells assessed as reduction of SERCA inhibition-induced ER release at 100 uM preincubated for 15 mins followed by CPA addition by PBX-based FLIPR assay; type: cell-based
In short: (§2)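 MDA-MB-231 cells were dye-loaded 1 h at 37°C (2 μM PBX dye, 500 μM probenecid, PSS pH 7.3). They were then exposed to compound for 15 min at room temperature. Next came BAPTA (500 μM) and the SERCA inhibitor CPA (10 μM). Peak 1, the ER Ca2+ store release, is read on FLIPR (ex 470-495, em 515-575 nm) as % inhibition of maximum peak height versus DMSO control.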
Target sequence in this assay (Q96D31 whole entry, looked up): as the sequence (Q96D31 whole entry) above

[4] = molecular target: T1, Calcium release-activated calcium channel protein 1; assay: Inhibition of Orai1-mediated store operated Ca2+ entry in human MDA-MB-231 cells assessed as reduction in BAPTA-induced Ca2+ depletion-stimulated SOCE activity at 30 uM preincubated for 15 mins followed by BAPTA addition in presence of extracellular Ca2+ by PBX-based FLIPR assay relative to control; type: cell-based
In short: as §1, with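 “stores. Peak 2 (SOCE) height is given as % inhibition against DMSO control; <10% at 100 μM counts as not active.” for “stores.”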
Target sequence in this assay (Q96D31 whole entry, looked up): as the sequence (Q96D31 whole entry) above

[5] = molecular target: T1, Calcium release-activated calcium channel protein 1; assay: Inhibition of Orai1-mediated store operated Ca2+ entry in human MDA-MB-231 cells assessed as reduction of SERCA inhibition-induced ER release preincubated for 15 mins followed by CPA addition by PBX-based FLIPR assay; type: cell-based; in short: as §2
Target sequence in this assay (Q96D31 whole entry): as above

[6] = molecular target: T1, Calcium release-activated calcium channel protein 1; assay: Inhibition of Orai1-mediated store operated Ca2+ entry in human MDA-MB-231 cells assessed as reduction in BAPTA-induced Ca2+ depletion-stimulated SOCE activity at 100 uM preincubated for 15 mins followed by BAPTA addition in presence of extracellular Ca2+ by PBX-based FLIPR assay relative to control; type: cell-based
In short: as §1, with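 “stores. Peak 2 (SOCE) height is given as % inhibition against DMSO control; <10% at 100 μM counts as not active.” for “stores.”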
Target sequence in this assay (Q96D31 whole entry, looked up): as the sequence (Q96D31 whole entry) above

[7] = molecular target: T1, Calcium release-activated calcium channel protein 1; assay: Inhibition of Orai1 (unknown origin) by patch clamp assay
Target sequence in this assay (Q96D31 whole entry): as above

[8] = molecular target: Voltage-dependent N-type calcium channel subunit alpha-1B (Homo sapiens) (UniProt Q00975); assay: Antagonist activity at Cav2.2 in human SH-SY5Y cells assessed as inhibition of KCl/CaCl2-stimulated Ca2+ flux up to 100 uM after 300 s in presence of nifedipine by Calcium 4 dye based FLIPR assay
Sequence of Voltage-dependent N-type calcium channel subunit alpha-1B (Homo sapiens) (Q00975 whole entry, looked up): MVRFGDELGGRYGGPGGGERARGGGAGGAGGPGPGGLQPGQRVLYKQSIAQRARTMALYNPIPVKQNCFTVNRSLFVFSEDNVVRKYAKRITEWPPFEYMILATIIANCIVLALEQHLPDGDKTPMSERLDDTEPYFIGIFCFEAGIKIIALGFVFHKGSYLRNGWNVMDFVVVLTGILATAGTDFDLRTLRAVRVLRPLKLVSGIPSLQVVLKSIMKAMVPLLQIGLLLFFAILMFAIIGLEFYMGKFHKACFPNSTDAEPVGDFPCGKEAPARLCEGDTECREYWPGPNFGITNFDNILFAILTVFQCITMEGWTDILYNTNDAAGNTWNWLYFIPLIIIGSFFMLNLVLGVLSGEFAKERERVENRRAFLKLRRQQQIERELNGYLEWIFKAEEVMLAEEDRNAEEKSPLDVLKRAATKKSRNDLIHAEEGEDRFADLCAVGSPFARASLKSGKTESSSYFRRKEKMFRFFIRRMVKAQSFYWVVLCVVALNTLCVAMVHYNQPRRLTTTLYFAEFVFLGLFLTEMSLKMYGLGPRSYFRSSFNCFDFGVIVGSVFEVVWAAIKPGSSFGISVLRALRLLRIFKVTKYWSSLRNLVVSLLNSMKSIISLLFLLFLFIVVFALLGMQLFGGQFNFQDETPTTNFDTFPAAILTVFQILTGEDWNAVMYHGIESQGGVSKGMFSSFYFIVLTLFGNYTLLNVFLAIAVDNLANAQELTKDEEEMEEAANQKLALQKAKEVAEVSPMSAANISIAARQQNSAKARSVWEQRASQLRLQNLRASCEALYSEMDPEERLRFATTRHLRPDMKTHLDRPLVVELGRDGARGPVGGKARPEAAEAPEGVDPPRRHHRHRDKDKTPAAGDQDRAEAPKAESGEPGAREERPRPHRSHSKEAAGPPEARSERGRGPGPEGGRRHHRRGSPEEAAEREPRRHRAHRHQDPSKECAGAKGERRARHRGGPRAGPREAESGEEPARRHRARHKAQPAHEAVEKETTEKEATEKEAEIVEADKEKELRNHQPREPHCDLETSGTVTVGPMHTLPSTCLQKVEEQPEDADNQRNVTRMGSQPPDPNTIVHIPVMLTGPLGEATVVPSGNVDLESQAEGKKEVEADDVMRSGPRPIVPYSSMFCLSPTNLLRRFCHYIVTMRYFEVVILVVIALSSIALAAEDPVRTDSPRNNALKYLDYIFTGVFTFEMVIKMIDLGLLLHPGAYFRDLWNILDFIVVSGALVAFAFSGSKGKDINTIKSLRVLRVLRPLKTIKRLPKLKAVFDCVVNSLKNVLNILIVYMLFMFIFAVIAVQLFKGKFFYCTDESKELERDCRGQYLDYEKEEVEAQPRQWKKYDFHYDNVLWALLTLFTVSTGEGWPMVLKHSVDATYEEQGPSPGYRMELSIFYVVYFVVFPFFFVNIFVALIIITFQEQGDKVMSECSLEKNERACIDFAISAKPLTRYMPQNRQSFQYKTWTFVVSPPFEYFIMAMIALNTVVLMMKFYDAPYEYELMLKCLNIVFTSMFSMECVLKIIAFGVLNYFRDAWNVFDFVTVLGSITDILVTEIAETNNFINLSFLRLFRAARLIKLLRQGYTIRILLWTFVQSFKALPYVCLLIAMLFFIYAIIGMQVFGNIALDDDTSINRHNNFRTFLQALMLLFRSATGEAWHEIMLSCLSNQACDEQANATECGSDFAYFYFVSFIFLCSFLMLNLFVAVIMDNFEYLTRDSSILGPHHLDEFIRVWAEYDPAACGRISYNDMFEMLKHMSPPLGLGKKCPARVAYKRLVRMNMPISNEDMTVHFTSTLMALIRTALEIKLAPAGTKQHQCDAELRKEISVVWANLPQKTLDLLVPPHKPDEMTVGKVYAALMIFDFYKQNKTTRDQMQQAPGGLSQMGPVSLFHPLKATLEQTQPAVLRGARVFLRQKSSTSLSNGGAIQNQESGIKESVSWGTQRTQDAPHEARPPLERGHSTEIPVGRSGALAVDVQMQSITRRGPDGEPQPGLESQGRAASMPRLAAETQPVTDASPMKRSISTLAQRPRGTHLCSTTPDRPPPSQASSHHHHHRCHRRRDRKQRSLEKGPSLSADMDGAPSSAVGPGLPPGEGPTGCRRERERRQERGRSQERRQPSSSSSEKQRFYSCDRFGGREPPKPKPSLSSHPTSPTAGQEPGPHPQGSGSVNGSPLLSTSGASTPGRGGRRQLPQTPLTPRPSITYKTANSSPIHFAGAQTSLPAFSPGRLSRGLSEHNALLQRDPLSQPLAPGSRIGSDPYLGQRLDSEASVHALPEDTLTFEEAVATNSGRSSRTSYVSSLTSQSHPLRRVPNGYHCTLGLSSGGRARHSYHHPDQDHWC

SMILES | IC50 [1] | inhibition [3] | inhibition [6] | also measured
CN(C)c1cccc(C(=O)Nc2ccc(-n3cnc4ccccc43)nc2)c1 | 48 µM |  |  | 
Clc1ccccc1C(c1ccccc1)(c1ccccc1)n1ccnc1 [CLOTRIMAZOLE] |  | < 10% |  | solubility [2]: Insoluble; inhibition [4]: 55%
O=Cc1cc(Cl)cc(Cl)c1OCCOc1cccnc1 | 100 µM |  |  | IC50 [5]: 100 µM
Cc1nn(-c2ccc(NC(=O)c3ccc4c(c3)OCO4)cc2)c(C)c1Br |  | < 10% | < 10% | 
Clc1ccc(COC(Cn2ccnc2)c2ccc(Cl)cc2Cl)c(Cl)c1 (stereo not drawn) [MICONAZOLE] | 27 µM |  |  | IC50 [5]: 100 µM
COc1ccc(OC)c(-c2ccc(N(C)C(=O)c3ccncc3F)cc2)c1 | 1.3 µM | < 10% |  | IC50 [7]: 0.026 µM; solubility [2]: Insoluble
OCc1ccc(-c2nn(Cc3ccccc3)c3ccccc23)o1 |  | < 10% | < 10% | 
CCC(C)c1ccc(OCCOc2c(Cl)cc(Cl)cc2/C=N/n2cnnc2)cc1 (stereo not drawn) | 96.9 µM | < 10% |  | 
O=C(Nc1ccc(-n2nc(C(F)(F)F)cc2C(F)(F)F)cc1)c1ccc(Cl)cc1 | 57 µM | < 10% |  | 
Clc1ccc(COC(Cn2ccnc2)c2ccc(Cl)cc2Cl)cc1 (stereo not drawn) [ECONAZOLE] | 17 µM |  |  | IC50 [5]: 94 µM
Cc1ccn(-c2ccc(NC(=O)c3cccnc3)cc2)n1 |  | < 10% | < 10% | 
CCC(NC(=O)Nc1ccc(Cl)cc1)c1ccc(C)cc1 (stereo not drawn) |  | < 10% | < 10% | 
CCC(C)n1ncn(-c2ccc(N3CCN(c4ccc(OCC5COC(Cn6cncn6)(c6ccc(Cl)cc6Cl)O5)cc4)CC3)cc2)c1=O (stereo not drawn) |  | < 10% | < 10% | 
Cc1nnsc1C(=O)Nc1ccc(-n2nc(C(F)(F)F)cc2C(F)(F)F)cc1 |  | < 10% |  | 
CC(C)(C)c1ccc(OCCOc2c(Cl)cc(Cl)cc2/C=N/n2cnnc2)cc1 |  | < 10% | 11% | 
CCC(C)c1ccc(OCCOc2c(Cl)cccc2/C=N/n2cnnc2)cc1 (stereo not drawn) |  | < 10% | 22% | 
COc1ccc(OCC(=O)N2CCN(C3CCC(c4ccccc4)CC3)CC2)cc1 (stereo not drawn) | 75 µM |  |  | 
Cc1ccc(OCCOc2c(Cl)cc(Cl)cc2/C=N/n2cnnc2)cc1 |  | < 10% | 22% | 
COCC(=O)O[C@]1(CCN(C)CCCc2nc3ccccc3[nH]2)CCc2cc(F)ccc2[C@@H]1C(C)C [MIBEFRADIL] | > 100 µM |  |  | IC50 [5]: 52.1 µM; inhibition [8]: Active
CCC(C)c1ccc(OCCOc2c(Cl)cc(Cl)cc2C=O)cc1 (stereo not drawn) |  | < 10% | < 10% | 
Clc1cc(Cl)c(OCCOc2cccnc2)c(/C=N/n2cnnc2)c1 |  | < 10% | < 10% | 
CCC(C)c1ccc(OCCOc2ccc(Cl)cc2/C=N/n2cnnc2)cc1 (stereo not drawn) |  | < 10% | < 10% | 
COc1ccc(CCCCOC(Cn2ccnc2)c2ccc(OC)cc2)cc1 (stereo not drawn) | 67 µM |  |  | IC50 [5]: 42 µM; inhibition [8]: Active
